“Also recorded” adds a separate entry of the source.
How the values were obtained:
[1] = biological target: BLM helicase (Homo sapiens, UniProt P54132); assay: gel-based BLM DNA unwinding assay; assay type: biochemical; settings: for IC50 (BLM): gel-based BLM DNA unwinding assay
[2] = kinetic aqueous solubility; assay type: physicochemical; settings: aqueous/DMSO solubility compared with other analogs
Procedure, shortened: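 Kinetic aqueous solubility in PBS buffer, pH 7.4. It was measured by chemiluminescent nitrogen detection (CLND) at an outside laboratory and in-house by UV-Vis detection.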

[3] = biological target: BLM ATPase activity (Homo sapiens, UniProt P54132); assay: BLM ATPase kinetic analysis; assay type: biochemical
Chain of BLM ATPase activity (P54132 whole entry): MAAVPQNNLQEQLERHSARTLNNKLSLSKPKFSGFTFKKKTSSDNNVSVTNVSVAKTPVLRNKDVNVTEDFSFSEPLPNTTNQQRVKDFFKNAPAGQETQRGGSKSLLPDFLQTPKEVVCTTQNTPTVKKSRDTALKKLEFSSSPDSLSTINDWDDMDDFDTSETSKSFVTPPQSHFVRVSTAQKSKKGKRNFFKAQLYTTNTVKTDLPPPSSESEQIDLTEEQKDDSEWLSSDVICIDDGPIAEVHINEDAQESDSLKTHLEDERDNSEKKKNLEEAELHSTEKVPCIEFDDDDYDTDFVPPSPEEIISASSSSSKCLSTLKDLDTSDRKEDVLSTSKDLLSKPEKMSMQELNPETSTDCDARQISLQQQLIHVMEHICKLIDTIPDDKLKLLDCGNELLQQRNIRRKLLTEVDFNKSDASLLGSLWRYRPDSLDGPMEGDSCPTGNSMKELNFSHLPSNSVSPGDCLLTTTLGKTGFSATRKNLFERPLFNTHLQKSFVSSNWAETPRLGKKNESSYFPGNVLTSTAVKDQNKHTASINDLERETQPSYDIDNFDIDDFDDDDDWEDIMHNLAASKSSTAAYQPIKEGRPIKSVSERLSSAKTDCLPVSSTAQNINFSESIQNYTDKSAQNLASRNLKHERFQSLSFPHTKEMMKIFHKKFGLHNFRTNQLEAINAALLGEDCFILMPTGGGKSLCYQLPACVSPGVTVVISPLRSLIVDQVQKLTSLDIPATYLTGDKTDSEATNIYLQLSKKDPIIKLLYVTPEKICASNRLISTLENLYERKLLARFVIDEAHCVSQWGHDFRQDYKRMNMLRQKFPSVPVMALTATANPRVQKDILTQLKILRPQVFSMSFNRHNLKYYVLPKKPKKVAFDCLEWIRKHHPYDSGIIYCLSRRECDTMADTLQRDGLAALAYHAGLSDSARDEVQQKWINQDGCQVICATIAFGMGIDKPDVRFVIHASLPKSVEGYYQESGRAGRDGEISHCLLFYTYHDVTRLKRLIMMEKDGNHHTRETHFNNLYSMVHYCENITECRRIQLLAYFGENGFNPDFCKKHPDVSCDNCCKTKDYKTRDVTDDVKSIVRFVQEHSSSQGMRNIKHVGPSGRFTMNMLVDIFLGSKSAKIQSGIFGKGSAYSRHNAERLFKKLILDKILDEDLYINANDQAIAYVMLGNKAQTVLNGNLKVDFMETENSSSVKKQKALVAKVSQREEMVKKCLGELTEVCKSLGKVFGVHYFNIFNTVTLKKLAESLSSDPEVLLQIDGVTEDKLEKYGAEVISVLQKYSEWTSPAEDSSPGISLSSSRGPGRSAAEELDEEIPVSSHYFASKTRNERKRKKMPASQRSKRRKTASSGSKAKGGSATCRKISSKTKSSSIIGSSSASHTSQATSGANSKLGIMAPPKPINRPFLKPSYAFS
Procedure, shortened: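 Michaelis–Menten analysis of BLM ATPase activity with and without test compound, replotted as a Lineweaver–Burk double-reciprocal plot. Each point is the mean ± SD of quadruplicate determinations, and the data shown represent three independent experiments.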

[4] = tested on: PSNF5 cells (BLM-complemented GM08505-derived BS cells); assay: sister chromatid exchange frequency in BLM-complemented cells; assay type: cell-based, human; settings: cells expressing BLM (PSNF5)
[5] = biological target: BLM (Homo sapiens, UniProt P54132); assay: fluorescence polarization analysis of BLM binding to single-stranded DNA
Chain of BLM (P54132 whole entry): as above

[6] = tested on: PSNG13 cells (BLM-defective GM08505-derived BS cells); assay: sister chromatid exchange frequency in BLM-defective cells; assay type: cell-based, human; settings: cells lacking BLM (PSNG13)
[7] = biological target: WRN (Homo sapiens, UniProt Q14191); assay: gel-based DNA unwinding assay, WRN; assay type: biochemical; settings: from gel-based IC50 values
Chain of WRN (Q14191 whole entry): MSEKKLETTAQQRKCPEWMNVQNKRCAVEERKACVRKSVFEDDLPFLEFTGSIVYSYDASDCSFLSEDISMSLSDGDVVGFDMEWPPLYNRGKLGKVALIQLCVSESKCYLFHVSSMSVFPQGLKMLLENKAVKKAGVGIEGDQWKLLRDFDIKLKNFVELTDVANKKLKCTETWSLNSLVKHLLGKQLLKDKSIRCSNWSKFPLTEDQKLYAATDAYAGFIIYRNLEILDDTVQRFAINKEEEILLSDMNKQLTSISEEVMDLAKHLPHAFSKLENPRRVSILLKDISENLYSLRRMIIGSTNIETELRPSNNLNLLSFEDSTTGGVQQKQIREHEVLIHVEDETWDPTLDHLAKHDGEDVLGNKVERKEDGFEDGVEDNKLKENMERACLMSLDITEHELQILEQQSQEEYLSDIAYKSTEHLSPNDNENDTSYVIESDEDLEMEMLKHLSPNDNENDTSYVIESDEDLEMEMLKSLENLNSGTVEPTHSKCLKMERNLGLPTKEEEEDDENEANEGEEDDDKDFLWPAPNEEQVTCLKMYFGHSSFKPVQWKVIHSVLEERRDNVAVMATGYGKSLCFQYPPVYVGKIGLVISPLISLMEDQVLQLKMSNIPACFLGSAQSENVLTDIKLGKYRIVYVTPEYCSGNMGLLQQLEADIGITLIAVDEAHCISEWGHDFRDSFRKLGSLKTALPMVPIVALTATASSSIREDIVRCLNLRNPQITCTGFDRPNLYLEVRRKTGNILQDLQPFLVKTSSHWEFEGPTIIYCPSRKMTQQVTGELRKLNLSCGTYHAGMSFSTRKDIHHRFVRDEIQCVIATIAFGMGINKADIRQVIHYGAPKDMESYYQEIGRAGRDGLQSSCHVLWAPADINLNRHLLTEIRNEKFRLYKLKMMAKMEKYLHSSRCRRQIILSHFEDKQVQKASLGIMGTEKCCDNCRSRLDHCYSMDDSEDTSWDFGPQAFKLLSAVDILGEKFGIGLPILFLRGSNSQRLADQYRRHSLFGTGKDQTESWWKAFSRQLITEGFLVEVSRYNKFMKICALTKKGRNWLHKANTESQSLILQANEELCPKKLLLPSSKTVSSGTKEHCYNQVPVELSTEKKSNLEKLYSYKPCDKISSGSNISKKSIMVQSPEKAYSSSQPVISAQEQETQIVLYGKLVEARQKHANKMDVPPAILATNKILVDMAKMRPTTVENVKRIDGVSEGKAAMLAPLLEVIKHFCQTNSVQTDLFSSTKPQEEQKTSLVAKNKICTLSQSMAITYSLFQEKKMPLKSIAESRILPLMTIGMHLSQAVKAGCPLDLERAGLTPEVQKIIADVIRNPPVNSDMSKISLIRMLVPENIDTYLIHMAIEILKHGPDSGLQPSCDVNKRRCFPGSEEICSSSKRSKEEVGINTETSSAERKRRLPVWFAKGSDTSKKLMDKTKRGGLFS

[8] = tested on: sister chromatid exchanges; settings: cited from earlier work
[9] = tested on: BLM-positive cells; settings: cited from earlier work
[10] = tested on: WRN helicase; settings: cited from earlier work

Chain of BLM helicase (P54132 whole entry): as the sequence (P54132 whole entry) above

Row | Compound | IC50 (BLM) [1] | also measured
1 | O=C(Nc1nnc(-c2ccncc2)s1)Oc1ccc2ccccc2c1 [Compound 7d] | weakly active or inactive | –
2 | O=c1c(Nc2ccc(Cl)c(Cl)c2)c(Nc2nnc(-c3ccncc3)s2)c1=O [Compound 7g] | – | solubility (in words) [2]: not improved over (1)
3 | O=C(Nc1ccc(Cl)cc1)Nc1nnc(-c2ccncc2)s1 [Compound 8] | drastic loss in activity | –
4 | O=C(Nc1ccccc1)Nc1nnc(-c2ccncc2)s1 [Compound 9] | drastic loss in activity | –
5 | N#Cc1cc(NC(=O)Nc2nnc(-c3ccncc3)s2)ccc1Cl [Compound 10] | – | improvement in potency when 3-Cl is replaced with cyano ([1]; relative to compound 1, BLM gel-based IC50): 4 fold; solubility (in words) [2]: noticeably diminished aqueous/DMSO solubility; also recorded: diminished solubility compared with 33
6 | N#Cc1cc(NC(=O)Nc2nnc(-c3ccncc3)s2)ccc1Br [Compound 23] | – | solubility (in words) [2]: noticeably diminished aqueous/DMSO solubility
7 | N#Cc1ccc(NC(=O)Nc2nnc(-c3ccncc3)s2)cc1Br [Compound 24] | – | solubility (in words) [2]: noticeably diminished aqueous/DMSO solubility
8 | N#Cc1cc(NC(=O)Nc2nnc(-c3ccncc3)s2)ccc1-c1cn[nH]c1 [Compound 33] | comparable activity to the probe compound | mode of BLM inhibition ([3]; Lineweaver-Burk double reciprocal plot): non-ATP competitive BLM inhibitor; effect on apparent Km of BLM ATPase activity ([3]; single-stranded oligonucleotide as DNA effector): does not affect the apparent Km value; induction of SCEs [4]: significant and dose-dependent induction of SCEs; displacement of DNA binding to BLM versus related DNA helicases [5]: selective displacement of DNA binding to BLM over related DNA helicases; inhibition of BLM binding to single-stranded DNA [5]: dose-dependent inhibition; induction of SCEs [6]: no further increase in SCEs; selectivity for BLM over WRN [7]: greater than 6 fold
9 | O=C(Nc1ccc(-n2ccnc2)c(F)c1)Nc1nnc(-c2ccncc2)s1 [Compound 35] | good activity | –
10 | N#Cc1cc(NC(=O)Nc2nnc(-c3ccncc3)s2)ccc1-c1ccc[nH]1 [Compound 36] | good activity | –
11 | O=C(Nc1ccc(F)c(C(F)(F)F)c1)Nc1nnc(-c2ccncc2)s1 [ML216] | – | induction of sister chromatid exchanges [8]: induce sister chromatid exchanges; antiproliferative activity [9]: selective antiproliferative activity in BLM-positive cells
12 | CCCOCN1C(=O)C=CC1=O [NSC19630] | – | WRN helicase inhibition [10]: small molecule inhibitor of WRN helicase

Continued, in another order:

Row | IC50 (BLM) [1] | Compound | also measured
13 | inactivity | O=C(Nc1ccc(Cl)c(Cl)c1)Nc1nnc(-c2ccccc2)s1 [Compound 4a] | –
14 | inactivity | O=C(Nc1ccc(Cl)c(Cl)c1)Nc1nnc(-c2ccccn2)s1 [Compound 4b] | –
15 | loss of activity | O=C(Nc1ccc(Cl)c(Cl)c1)Nc1ccc(-c2ccncc2)s1 [Compound 6a] | –
16 | completely inactive | O=C(Nc1ccc(Cl)c(Cl)c1)Nc1ncc(-c2ccncc2)s1 [Compound 6c] | –
17 | loss of activity | O=C(Nc1ccc(Cl)c(Cl)c1)Nc1nnc(-c2ccncc2)o1 [Compound 6d] | –
18 | weakly active or inactive | N=C(Nc1ccc(Cl)c(Cl)c1)Nc1nnc(-c2ccncc2)s1 [Compound 7b] | –
19 | weakly active or inactive | O=C(Cc1ccc2ccccc2c1)Nc1nnc(-c2ccncc2)s1 [Compound 7c] | –
20 | weakly active or inactive | O=S(=O)(Cc1ccc(Cl)c(Cl)c1)Nc1nnc(-c2ccncc2)s1 [Compound 7e] | –
21 | weakly active or inactive | N#C/N=C(/Nc1ccc(F)c(C(F)(F)F)c1)Nc1nnc(-c2ccncc2)s1 [Compound 7f] | –
22 | complete loss of activity | CN(C(=O)Nc1ccc2ccccc2c1)c1nnc(-c2ccncc2)s1 [Compound 7h] | –

— publication PMC3824626 (Bioorganic & medicinal chemistry letters, 2013)
